Active and inactive are the calls of the source.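 How the source made its calls: active means inhibition of at least 50%; inactive means inhibition below 50%.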

In this assay the target is Diacylglycerol lipase-beta (Mus musculus) (UniProt Q91WC9). The experiment in a line: mouse DAGLb inhibitors by competitive ABPP, late-stage follow-up, biochemical, gel-based fluorescence, overexpressed mouse, set 3 (AID 602300). The conditions noted are these: HEK293T membrane mDAGLb, at 1 µM, hits give high values. Put shortly: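 Test system: HEK293T membranes with overexpressed mouse DAGLb; Amount: 0.3 mg/mL membrane protein; Technique: SDS-PAGE with in-gel fluorescence scan, band integrated optical density; Schedule: 30 min compound plus 30 min probe, 37 °C; Measure: percent inhibition of DAGLb band versus DMSO and blank-gel references; Medium: Dulbecco's PBS (DPBS).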
Sequence of Diacylglycerol lipase-beta (Mus musculus) (Q91WC9 whole entry, looked up): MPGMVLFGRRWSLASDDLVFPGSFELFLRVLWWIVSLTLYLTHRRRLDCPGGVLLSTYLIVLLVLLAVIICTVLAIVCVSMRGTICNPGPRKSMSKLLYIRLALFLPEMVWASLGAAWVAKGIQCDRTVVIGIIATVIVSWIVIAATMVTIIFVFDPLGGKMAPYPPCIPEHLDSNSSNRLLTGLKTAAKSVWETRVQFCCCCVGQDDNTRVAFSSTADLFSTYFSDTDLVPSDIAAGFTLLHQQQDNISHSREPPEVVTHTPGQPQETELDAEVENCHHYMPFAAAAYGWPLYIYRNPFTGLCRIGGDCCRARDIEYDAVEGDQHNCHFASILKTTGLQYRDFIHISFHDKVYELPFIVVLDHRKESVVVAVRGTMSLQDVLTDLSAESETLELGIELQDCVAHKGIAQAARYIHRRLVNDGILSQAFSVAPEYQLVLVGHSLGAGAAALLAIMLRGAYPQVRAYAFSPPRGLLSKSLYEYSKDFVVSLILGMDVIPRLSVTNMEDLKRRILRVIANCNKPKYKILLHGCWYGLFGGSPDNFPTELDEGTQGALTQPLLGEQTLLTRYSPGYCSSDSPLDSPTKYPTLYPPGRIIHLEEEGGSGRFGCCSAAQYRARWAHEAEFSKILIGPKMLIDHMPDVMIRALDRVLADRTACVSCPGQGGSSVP
For `O=C(O)c1ccc(-c2ccc(-c3cn(C(=O)N4CCCCC4CCc4ccccc4)nn3)cc2)cc1` (configuration not stated), the inhibition was 1% (inactive).
Consider `O=C(O)c1cccc(-c2ccc(-c3cn(C(=O)N4CCCCC4c4ccccc4)nn3)cc2)c1` (configuration not stated), for which the inhibition is 6% (inactive).
Under `O=C(c1ccc(-c2ccc(-c3cn(C(=O)N4CCCCC4Cc4ccccc4)nn3)cc2)cc1)N1CCCCC1` (configuration not stated) stands 39% (inactive); under `O=C(N1CCCCC1c1ccccc1)n1cc(-c2ccc(-c3ccc(CO)cc3)cc2)nn1` (configuration not stated), 0% (inactive).
Under `O=C(N1CCCCC1c1ccccc1)n1cc(-c2ccc(-c3cccc(CO)c3)cc2)nn1` (configuration not stated) stands 0% (inactive); under `O=C(O)c1cccc(-c2ccc(-c3cn(C(=O)N4CCCCC4CCc4ccccc4)nn3)cc2)c1` (configuration not stated), 4% (inactive).
Under `O=C(c1ccc(-c2ccc(-c3cn(C(=O)N4CCCCC4c4ccccc4)nn3)cc2)cc1)N1CCCCC1` (configuration not stated) stands 0% (inactive); under `O=C(O)c1cccc(-c2ccc(-c3cn(C(=O)N4CCCCC4Cc4ccccc4)nn3)cc2)c1` (configuration not stated), 50%.
For `O=C(N1CCCCC1Cc1ccccc1)n1cc(-c2ccc(-c3cccc(CO)c3)cc2)nn1` (configuration not stated), the inhibition was 84%.
With `O=C(N1CCCCC1c1ccccc1)n1cc(-c2ccc(-c3ccccc3CO)cc2)nn1` (configuration not stated), the inhibition is 0% (inactive).
Under `O=C(c1cccc(-c2ccc(-c3cn(C(=O)N4CCCCC4c4ccccc4)nn3)cc2)c1)N1CCCCC1` (configuration not stated) stands 0% (inactive); under `NC(=O)c1ccc(-c2ccc(-c3cn(C(=O)N4CCCCC4c4ccccc4)nn3)cc2)cc1` (configuration not stated), 0% (inactive).

As a reminder, the inhibition is the share of the control response that was lost under treatment.
